Columns and labels:
Format in all cases: functional, A2780 ADR
[1] = Reversal of multidrug resistance in human 2780AD cells assessed as [3H]vincristine accumulation at 10 ug/mL after 2 hrs relative to control
Method in brief: (§1)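 Multidrug-resistant human ovarian cancer 2780AD cells were exposed to taxoids at 0.1, 1 or 10 µg/mL. Radiolabelled vincristine accumulated in the cells was measured as dpm/well, using means of triplicate determinations. Results are expressed as % of vincristine accumulated relative to the control experiment. They were also scored on a seven-level index according to the range of relative accumulation.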

[2] = Reversal of multidrug resistance in human 2780AD cells assessed as [3H]vincristine accumulation at 1 ug/mL after 2 hrs relative to control; method in brief: as §1
[3] = Reversal of multidrug resistance in human 2780AD cells assessed as [3H]vincristine accumulation at 10 ug/mL after 2 hrs relative to verapamil
[4] = Reversal of multidrug resistance in human 2780AD cells assessed as [3H]vincristine accumulation at 0.1 ug/mL after 2 hrs relative to verapamil
[5] = Reversal of multidrug resistance in human 2780AD cells assessed as [3H]vincristine accumulation at 0.1 ug/mL after 2 hrs relative to control; method in brief: as §1
[6] = Reversal of multidrug resistance in human 2780AD cells assessed as [3H]vincristine accumulation at 1 ug/mL after 2 hrs relative to verapamil

| SMILES | Activity [1] [%] | Activity [2] [%] | Activity [3] [%] | Activity [4] [%] | Activity [5] [%] | Activity [6] [%] |
| --- | --- | --- | --- | --- | --- | --- |
| C=C1[C@@H](OC(C)=O)CC[C@@]2(C)C[C@H](OC(C)=O)C3=C(C)C[C@H](OC(=O)C(C)C)[C@@H]([C@@H](OC(C)=O)[C@H]12)C3(C)C | 522 | 195 | 98 | 82 | 96 | 95 |
| C=C1[C@@H](OC(C)=O)CC[C@@]2(C)C[C@H](OC(C)=O)C3=C(C)C[C@H](OC(=O)CC)[C@@H]([C@@H](OC(C)=O)[C@H]12)C3(C)C | 770 | 295 | 145 | 102 | 119 | 134 |
| C=C1[C@@H](OC(C)=O)CC[C@@]2(C)C[C@H](OC(C)=O)C3=C(C)C[C@H](OC(C)=O)[C@@H]([C@@H](OC(C)=O)[C@H]12)C3(C)C [TAXUYUNNANINE C] | 244 | 155 | 78 | 91 | 105 | 97 |
| COc1ccc(CCN(C)CCCC(C#N)(c2ccc(OC)c(OC)c2)C(C)C)cc1OC (configuration not stated) [VERAPAMIL] | 531 | 207 | – | – | 117 | – |
| C=C1[C@@H](OC(C)=O)CC[C@@]2(C)C[C@H](OC(C)=O)C3=C(C)C[C@H](OC(=O)C(C)C(C)O)[C@@H]([C@@H](OC(C)=O)[C@H]12)C3(C)C (some centres not stated) [YUNNANXANE] | 234 | 150 | 75 | 97 | 112 | 94 |

Source: ChEMBL document CHEMBL1146459, “Production of biologically active taxoids by a callus culture of Taxus cuspidata” (2004)
